# S100A4 inh HTS: inhibitors of human S100A4 binding to myosin IIA peptide; P26447; S100A4/TAMRA-MyoIIA peptide fluorescence polarization; inhibition, % at 10.7 µM; hit rate 0.14% among 360,000; AID 652163;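 active means mean inhibition of at least 70% across replicates, with every replicate also reaching that level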
# Target sequence (P26447 whole entry, looked up): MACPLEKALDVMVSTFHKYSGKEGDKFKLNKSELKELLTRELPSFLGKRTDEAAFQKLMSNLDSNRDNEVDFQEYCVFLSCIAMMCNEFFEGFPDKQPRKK
#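 Test system: S100A4 monomer protein. Medium: HEPES buffer with Ca2+, pH 7.2. Reagent: fluorescent myosin IIA peptide, 5 nM. Compound dosing: single-point compound testing. Timing: 5 min between mix addition and reading. Benchmarks: DMSO neutral and TFP positive wells.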
# FGF22 binding: shifts melting point of recombinant human FGF22. recombinant FGF22 thermal shift, SYPRO orange fluorescence; percent of sucrose octasulfate shift, DMSO zero. hit rate 1.5% among 340,000. Q9HCT0. activity (Tm shift, normalised), % at 9.99 µM. AID 651658;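 active means mean Tm shift, scaled 0 neutral to 100 positive control, at about 1.3% or above, every replicate too, limit read from the data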
# dFosB act: enhances mouse delta FosB homodimer DNA binding. P13346. purified delta FosB, TAMRA-CDK5 oligo fluorescence polarization; percent of positive-control signal above neutral wells. activation, % at 25 µM. hit rate 0.99% among 340,000. AID 493131;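 active means mean activation above about 17%, with every replicate also reaching it, limit read from the data, passing the limit was not always enough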
# Target sequence (P13346 whole entry, looked up): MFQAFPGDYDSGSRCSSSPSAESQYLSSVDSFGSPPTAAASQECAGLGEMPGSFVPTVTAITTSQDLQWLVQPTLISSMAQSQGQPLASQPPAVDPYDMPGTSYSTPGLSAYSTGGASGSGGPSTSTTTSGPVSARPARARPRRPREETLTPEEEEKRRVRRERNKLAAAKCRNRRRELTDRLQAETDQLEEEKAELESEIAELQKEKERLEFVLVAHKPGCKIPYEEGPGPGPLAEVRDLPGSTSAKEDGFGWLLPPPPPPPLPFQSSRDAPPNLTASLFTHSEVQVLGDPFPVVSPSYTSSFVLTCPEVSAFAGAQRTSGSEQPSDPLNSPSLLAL
# CFTR F508del cor: CFTR F508del correction in bronchial cells. CFBE cells, YFP halide quenching; stimulated with forskolin plus potentiator P3; % fluorescence drop versus neutral controls. activity (quench increase), % at 7.58 µM. hit rate 0.36% among 350,000. AID 720511;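 active means mean added fluorescence quench of at least 8% versus neutral control, with both replicates also reaching 8%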;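 further: cells transiently co-express mutant CFTR-F508del with the halide-sensitive YFP; corrector assay measuring rescue of mutant channel to the surface after 24 h compound exposure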
# Active calls of the source: *; ? = inconclusive; / = not tested or not shown; + = active, no number. The list is not random: actives were taken first. Their share in the collection is about 2.2%.
SMILES,S100A4 inh HTS,FGF22 binding,dFosB act,CFTR F508del cor
COc1ccc(C2=Nn3c(nnc3-c3ccccc3F)SC2)cc1OC1CCOC1 (configuration not stated),1,0,-12,11*
Cc1ccc(/C=C/C(=O)NCc2ccc(S(N)(=O)=O)cc2)o1,-4,43*,-8,3
CN(C)c1nc(-c2ccccn2)nnc1-c1ccccc1,/,/,-9,/
O=C(O)CCN=Cc1c(O)c2ccccc2oc1=O,2,43*,-5,0
CCC(=O)Nc1ccc2c(c1)C(=O)N(C)C[C@@H](OC)[C@@H](C)CN(C(=O)CN(C)C)[C@H](C)CO2,/,/,/,0
COc1ccccc1NS(=O)(=O)c1ccc(Cl)c(NC(=O)c2sc3cc(Cl)ccc3c2Cl)c1,-14,0,6,2
CCCNC(=O)N1CC2(CCN(Cc3ccccn3)CC2)c2c(n(C)c3cc(OC)ccc23)[C@@H]1CO,0,0,/,-1
O=C(CCc1nnc(CCCc2ccccc2)o1)NCCCC1CCCC1,4,43*,-3,/
O=C(Nc1ccccc1)Nc1cc(Cl)cc(Cl)c1,/,/,-2,/
COc1ccc(C2c3[nH]c4ccccc4c3C[C@H]3C(=O)N(C4CCN(Cc5ccccc5)CC4)CC(=O)N23)cc1OC (some centres not stated),2,0,-12,-4
Cn1nc(CC#N)c2c(=N)n(N)cnc21,0,0,-1,2
CC(CCc1ccccc1)NC(=O)COC(=O)C12CC3CC(CC(Br)(C3)C1)C2 (configuration not stated),/,/,-11,/
Cc1ccc(CNC(=O)COC(=O)CCCOc2ccc(Cl)cc2Cl)cc1,0,0,-7,2
C[C@@H]1CCCCO[C@@H](CN(C)C(=O)Nc2cccc3ccccc23)[C@@H](C)CN([C@H](C)CO)C(=O)c2cc(NC(=O)Nc3ccc(F)cc3)ccc2O1,-19,0,/,0
CC(=O)N1[C@@H](CO)[C@H](c2ccccc2)C12CN(C(=O)Nc1ccccc1F)C2,1,/,/,1
CCN(Cc1ccccc1)S(=O)(=O)c1ccc(C(=O)N(CCCN(C)C)c2nc3cc4c(cc3s2)OCO4)cc1,2,0,?,-2
OCC#Cc1ncc(C(F)(F)F)cc1Cl,-10,43*,7,-4
Cc1ccc2nc(SCc3nc4cc(Cl)ccc4c(=O)[nH]3)[nH]c2c1,1,43*,-6,0
COc1cccc(-c2ccc3c(c2)[C@@H]2[C@@H](CCN2C(=O)C2CCOCC2)[C@H](CO)N3)c1,31,0,/,2
COc1ccc(Cc2noc(CN3CCN(Cc4csc(C)n4)CC3)n2)cc1OC,-5,/,-6,-2
COc1ccccc1-c1cc(C(F)(F)F)nc(S(=O)(=O)CCCC(=O)NC(C)C)n1,/,/,-15,/
O=S1(=O)CC(c2ccccc2)=NN=C(c2ccccc2)C1,0,44*,/,2
O=C(c1ccccn1)N1CC2(C1)[C@H](c1ccccc1)[C@H](CO)N2C(=O)C1CCC1,3,/,/,-3
Cc1ccc(NS(=O)(=O)c2ccc(NC(=O)c3ccc(-c4ccccc4)cc3)cc2)c(C)c1,/,/,54*,/
Cc1csc(=O)n1CC(=O)OCc1nnc(-c2ccc(Cl)cc2)o1,+,0,-12,-2
SMILES,S100A4 inh HTS,FGF22 binding,dFosB act,CFTR F508del cor
O=c1cc(-c2ccccc2Cl)oc2cc(O)cc(O)c12,39,0,6,3
NS(=O)(=O)c1ccc(NC(=O)COC(=O)C2CCCCC2)cc1,-4,44*,-1,1
COc1ccc(NC(=O)N(C)C[C@H]2OCCCC[C@H](C)Oc3ccc(NC(=O)Nc4ccc5c(c4)OCO5)cc3C(=O)N([C@@H](C)CO)C[C@H]2C)cc1,0,0,/,-3
Cn1c(-c2ccccc2)c(C(=O)CCl)c2ccccc21,0,44*,-8,-7
CCC(=O)Nc1ccc2c(c1)C(=O)N(C)C[C@H](OC)[C@H](C)CN(C(=O)CC)[C@H](C)CO2,67,-1,/,2
CC[n+]1oc(-c2ccccc2)cc1C,-1,43*,2,1
O=C(NNc1ccccc1)c1ccc(Cl)c(Cl)c1,-1,43*,-1,-2
CCC(=O)N(c1ccc(C(=O)O)cc1)c1nc(-c2ccc(OC)cc2)c(C)s1,0,44*,-2,-1
CNC[C@@H]1Oc2c(NC(=O)Nc3ccccc3)cccc2C(=O)N([C@H](C)CO)C[C@H]1C,8,0,/,-3
CO[C@@H]1CN(C)C(=O)c2ccc(NC(=O)c3ccccn3)cc2OC[C@@H](C)N(C(=O)C2CCCC2)C[C@H]1C,8,0,/,1
COc1ccc(-n2nnnc2C(c2ccccc2)N2CCN(C/C=C/c3ccccc3)CC2)cc1 (configuration not stated),0,0,/,10*
CCOc1ccc(C(=O)Nc2ccc3c(c2)C(=O)NC3=O)cc1,-4,0,59*,-6
CC(=O)N(C)C[C@@H]1Oc2cc(C#CCC(C)C)ccc2S(=O)(=O)N([C@H](C)CO)C[C@@H]1C,114*,-1,/,1
CCN=c1scc(C)n1/N=C/c1cc(Br)c(O)c(Br)c1,-7,43*,-15,-1
O=C(Nc1ccc(F)c(Cl)c1)c1ccccc1,25,1,1,2
CCCOC(=O)c1ccc(NC(=O)c2ccccc2[N+](=O)[O-])cc1,-3,43*,-8,-2
COC(=O)c1c(N2C(=O)Nc3ccccc3N2O)sc(C)c1C,-3,43*,6,-2
Cc1noc(C)c1NC(=O)N(C)C[C@@H]1Oc2ccc(NC(=O)Nc3ccc(C(F)(F)F)cc3)cc2C(=O)N([C@H](C)CO)C[C@H]1C,11,0,/,5
O=C(COC(=O)Cc1ccc(Cl)cc1)Nc1c(F)cccc1F,2,44*,-7,-2
O=C(C[C@H]1C[C@H]2c3cc(NC(=O)NC4CCCC4)ccc3O[C@H]2[C@@H](CO)O1)NCc1cccnc1,2,/,/,0
C[C@H](CO)N1C[C@H](C)[C@H](CN(C)S(=O)(=O)c2ccc(-c3ccccc3)cc2)OCc2cn(nn2)CCCC1=O,-10,0,/,1
COc1cccc(C(=O)Nc2ccc3c(c2)OC[C@@H](C)N(C(=O)C2CCC2)C[C@@H](C)[C@H](OC)CN(C)C3=O)c1,13,0,/,0
Cc1cc(-c2csc(N)n2)c(C)n1-c1ccc(Cl)c(Cl)c1,19,0,-1,0
N/C(=N\N=C\c1ccc(O)cc1)c1nonc1N,0,44*,-4,-1
O=C(c1ccccn1)N1CC2(C1)[C@@H](c1ccccc1)[C@@H](CO)N2C(=O)C1CC1,3,0,/,0
Cc1cccn2c(=O)c3cc(C(=O)NC4CCCCC4)c(=N)n(Cc4ccccc4)c3nc12,2,0,43*,-2
Cc1ccsc1/C=N\NC(=O)CC(=O)NCc1ccccc1,-1,43*,-3,2
COc1ccc(-c2noc(CCC(=O)NCc3cc(Br)ccc3OC)n2)cc1,/,/,3,/
